{
  "source": "paper PMC4339026",
  "about": "(Biopolymers, 2014)",
  "format_in_all_cases": "biochemical",
  "key": {"meprin β": {"target": "T1, meprin β (Homo sapiens, UniProt Q16820)", "T1 sequence (Q16820 62-614 limits assumed)": "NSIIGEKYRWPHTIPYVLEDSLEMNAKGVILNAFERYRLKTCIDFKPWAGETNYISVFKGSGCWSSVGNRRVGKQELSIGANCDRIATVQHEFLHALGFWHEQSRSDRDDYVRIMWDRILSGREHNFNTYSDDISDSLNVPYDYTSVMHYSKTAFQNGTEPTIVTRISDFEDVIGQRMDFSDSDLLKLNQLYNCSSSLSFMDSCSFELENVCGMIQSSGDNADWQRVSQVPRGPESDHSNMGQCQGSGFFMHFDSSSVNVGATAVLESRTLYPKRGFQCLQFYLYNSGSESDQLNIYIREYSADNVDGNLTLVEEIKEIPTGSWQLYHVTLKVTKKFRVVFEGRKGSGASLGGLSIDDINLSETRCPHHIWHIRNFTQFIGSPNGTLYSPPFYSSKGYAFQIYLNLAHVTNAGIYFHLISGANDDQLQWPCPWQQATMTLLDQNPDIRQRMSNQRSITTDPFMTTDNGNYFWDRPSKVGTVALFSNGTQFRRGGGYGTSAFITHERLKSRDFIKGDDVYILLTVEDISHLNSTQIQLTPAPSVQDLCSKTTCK", "test": "Meprin β inhibition kinetics / enzyme kinetics", "method_in_brief": "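Trypsin-activated meprin β at 1 nM was run with (MCA)-EDEDED-(K-ε-DNP) 0.5–25 μM plus varying inhibitor concentrations in 50 mM Hepes, 0.01% Brij-35, pH 7.5, at 25 °C. Fluorescence was read at ex 324/em 393 nm. Rates came from the linear portion of the progress curves. Ki and Ki′ came from nonlinear regression with a mixed-inhibition model. Mechanism came from the alpha parameter and was checked with Lineweaver-Burk plots.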"}, "MMP-2": {"target": "T2, MMP-2 (Homo sapiens, UniProt P08253)", "T2 sequence (P08253 110-660)": "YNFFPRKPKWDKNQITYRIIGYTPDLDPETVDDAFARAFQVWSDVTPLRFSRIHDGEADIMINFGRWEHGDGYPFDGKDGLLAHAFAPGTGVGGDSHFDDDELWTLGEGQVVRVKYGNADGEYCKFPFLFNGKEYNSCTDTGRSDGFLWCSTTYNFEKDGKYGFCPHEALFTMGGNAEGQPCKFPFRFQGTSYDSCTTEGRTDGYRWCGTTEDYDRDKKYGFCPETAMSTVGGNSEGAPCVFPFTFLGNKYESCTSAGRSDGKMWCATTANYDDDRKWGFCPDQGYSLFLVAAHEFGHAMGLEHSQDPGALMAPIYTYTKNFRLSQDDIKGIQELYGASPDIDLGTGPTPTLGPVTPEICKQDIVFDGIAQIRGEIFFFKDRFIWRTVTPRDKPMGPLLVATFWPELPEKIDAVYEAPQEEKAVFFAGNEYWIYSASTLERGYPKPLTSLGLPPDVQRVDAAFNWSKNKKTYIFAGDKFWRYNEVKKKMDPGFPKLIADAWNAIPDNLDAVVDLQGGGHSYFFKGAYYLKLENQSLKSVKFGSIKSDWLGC", "test": "Selectivity testing against zinc metalloproteases: MMP-2", "settings": "read-out: IC50 MMP-2; n = 3 Mean ± SD"}, "MMP-13": {"target": "MMP-13 (Homo sapiens, UniProt P45452)", "test": "Selectivity testing against zinc metalloproteases: MMP-13", "settings": "read-out: IC50 MMP-13; n = 3 Mean ± SD"}},
  "note": "Entries after “also recorded” stand apart in the source; their conditions may differ.",
  "data": [
    {"smiles": "O=C(Nc1cc(C(=O)Nc2ccc(S(=O)(=O)O)cc2S(=O)(=O)O)cc(C(=O)Nc2ccc(S(=O)(=O)O)cc2S(=O)(=O)O)c1)Nc1cc(C(=O)Nc2ccc(S(=O)(=O)O)cc2S(=O)(=O)O)cc(C(=O)Nc2ccc(S(=O)(=O)O)cc2S(=O)(=O)O)c1", "note": "[NF449, 4,4′,4″,4‴-[Carbonyl-bis[imino-5,1,3-benzenetriylbis-(carbonyl-imino)]]tetrakis(benzene-1,3-disulfonic acid)]", "values": [
      {"measurement": "Ki lower than IC50, fold", "setting": "meprin β; meprin β Ki versus HTS IC50", "value": 3, "unit": "fold"},
      {"measurement": "α = Ki/Ki′", "setting": "meprin β; mixed-model inhibition, non-linear regression", "value": "3.6 ± 4.3"},
      {"measurement": "mechanism of inhibition of meprin β", "setting": "meprin β; non-linear regression and Lineweaver-Burke plots", "value": "mixed competitive/non-competitive inhibition modality; also recorded: competitive mechanism with elements of non-competitive inhibition"},
      {"measurement": "Ki", "setting": "meprin β; read-out: Ki meprin β, substrate (MCA)-EDEDED-(K-ε-DNP), mixed inhibition model", "value": "0.022 ± 0.0096", "unit": "µM"},
      {"measurement": "IC50", "setting": "MMP-2", "value": "6 ± 0.5", "unit": "µM"},
      {"measurement": "IC50", "setting": "MMP-13", "value": "40 ± 3", "unit": "µM"}
    ]}
  ]
}
